ChEMBL document CHEMBL5696442, “Discovery of type II inhibitors of TGFβ-activated kinase 1 (TAK1) and mitogen-activated protein kinase kinase kinase kinase 2 (MAP4K2)” (J Med Chem, 2015)
Active and inactive are the calls of the source.

Key:
[1] = test system: MEF; assay: Inhibition of IL-1 induced p38 MAPK phosphorylation level in TAK1 deficient mouse MEF cells at low concentration incubated for 1 hr followed by IL-1 stimulation by Western blot analysis; type: functional, cell-based
Summary of the method: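 WT and TAK1-null MEFs were grown in DMEM with 10% FBS, then held in 0.1% FBS for 16 h. Cells were pretreated with inhibitor for 1 h, then stimulated with mouse IL-1α (5 ng/mL, 10 min). Cells were lysed in ice-cold buffer, and extracts were cleared at 16000g and analysed by Western blot.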

[2] = test system: MEF; assay: Inhibition of TGFbeta induced SMAD2 phosphorylation level in TAK1 deficient mouse MEF cells at low concentration incubated for 1 hr followed by TGFbeta stimulation by Western blot analysis
[3] = test system: MEF; assay: Inhibition of TGF-beta induced SMAD2 phosphorylation level in TAK1 deficient mouse MEF cells at low concentration incubated for 1 hr followed by TGF-beta stimulation by Western blot analysis; type: functional, cell-based
Summary of the method: (§1)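 TAK1-null MEFs grown in DMEM with 10% FBS, 2 mM L-glutamine and penicillin/streptomycin at 37 °C under 5% CO2. Inhibitors added 1 h before TGFβ (50 pM, 45 min). Cells lysed in ice-cold buffer with phosphatase and protease inhibitors, extracts cleared at 16000g, then p38 and SMAD2 phosphorylation assessed by Western blot.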

[4] = test system: MEF; assay: Inhibition of TGF-beta induced p38 MAPK phosphorylation level in TAK1 deficient mouse MEF cells at low concentration incubated for 1 hr followed by TGF-beta stimulation by Western blot analysis; type: functional, cell-based; summary of the method: as §1

Measured: inhibition

COc1cc(O)c2c(c1)/C=C/C[C@H](O)[C@H](O)C(=O)/C=C\C[C@H](C)OC2=O
active: all assays above
